Laboratory results: ChEMBL document CHEMBL1135742, “Modification of the structure of a metallopeptide: synthesis and biological evaluation of (111)In-labeled DOTA-conjugated rhenium-cyclized alpha-MSH analogues” (J Med Chem, 2002)

Columns and labels:
Type in all cases: functional, organism-based
Mus musculus [1] = organism: Mus musculus; assay: Uptake of [111In]-labeled compound in blood at 2 hr pi in the absence of […]
Summary of the method: (§1)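 C57 BL/6 female mice, 7–8 weeks old, inoculated s.c. in right flank with 1×10^6 B16/F1 melanoma cells. Used 9–10 days later at tumor weight ~500 mg. […] HPLC-purified 111In-DOTA peptide (neutral pH) given via tail vein, with or without […]. Killed 2 h pi. Tissues weighed and gamma-counted. Uptake expressed as % ID/g.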

Mus musculus [2] = organism: Mus musculus; assay: Uptake of [111In]-labeled compound in liver at 2 h pi in the absence of […]; summary of the method: as §1
Mus musculus [3] = organism: Mus musculus; assay: Uptake of [111In]-labeled compound in liver at 2 hr pi in the presence of […]; summary of the method: as §1
Mus musculus [4] = organism: Mus musculus; assay: Uptake of [111In]-labeled compound in muscle at 2 h pi in the presence of […]; details: Muscle tissue; summary of the method: as §1
Mus musculus [5] = organism: Mus musculus; assay: Uptake of [111In]-labeled compound in muscle at 2 hr pi in the absence of […]; details: Muscle tissue; summary of the method: as §1
Mus musculus [6] = organism: Mus musculus; assay: Uptake of [111In]-labeled compound in tumor at 2 hr pi in the presence of 10 mg NDP; summary of the method: as §1
Mus musculus [7] = organism: Mus musculus; assay: Uptake of [111In]-labeled compound in kidney at 2 hr pi in the presence of […]; summary of the method: as §1

DOTA-ReCCEHdFRWCRPV-NH2
ID/g (Mus musculus [1]): 0.21% | ID/g (Mus musculus [2]): 0.38% | ID/g (Mus musculus [3]): 1.61% | ID/g (Mus musculus [4]): 0.18% | ID/g (Mus musculus [5]): 0.03% | ID/g (Mus musculus [6]): 1.95% | ID/g (Mus musculus [7]): 11.2%
